Measured values from ChEMBL document CHEMBL4038305, “Benzoxaborole Antimalarial Agents. Part 5. Lead Optimization of Novel Amide Pyrazinyloxy Benzoxaboroles and Identification of a Preclinical Candidate” (J Med Chem, 2017).

Legend:
Plasmodium berghei [1] = experiment: Antimalarial activity against Plasmodium berghei infected in Swiss Webster mouse assessed as mouse survival rate at 100 mg/kg administered once daily via oral gavage for 4 consecutive days beginning 1 hr after infection measured on day 8 post infection relative to control; format: functional
Procedure, shortened: (§1)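 Mice given an intraperitoneal injection of P. berghei-infected erythrocytes taken from a previously infected animal. Oral dosing once daily for 4 consecutive days, starting 1 h after infection. Vehicle: polyethylene glycol 300/propylene glycol/water (weight ratio 55/25/20). Percent survival recorded daily from day 4 to day 20. Chloroquine 30 mg/kg and vehicle-only groups served as controls.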

Plasmodium berghei [2] = experiment: Antimalarial activity against Plasmodium berghei infected in Swiss Webster mouse assessed as mouse survival rate at 11 mg/kg administered once daily via oral gavage for 4 consecutive days beginning 1 hr after infection measured on day 5 post infection relative to control; format: functional
Procedure, shortened: (§2)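 P. berghei-infected erythrocytes taken from a previously infected mouse were injected intraperitoneally. Oral dosing, once daily for 4 consecutive days, began 1 h after infection, in polyethylene glycol 300/propylene glycol/water (55/25/20 by weight). Chloroquine at 30 mg/kg was the positive control, with a vehicle-only group. Percent survival was recorded daily from day 4 to day 20.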

[3] = Tmax in CD1 mouse plasma at 5 mg/kg, po via gavage by HPLC/MS analysis; format: ADME, organism-based
Procedure, shortened: (§3)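 Female CD-1 mice, male SD rats or beagle dogs given 5 mg/kg by iv injection or oral gavage. Formulation was PEG300/propylene glycol/water 55/25/20, pH 6. Blood samples analysed by HPLC–MS/MS; parameters include AUC0-inf extrapolated to infinity and terminal half-life.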

[4] = AUC (0 to infinity) in CD1 mouse at 5 mg/kg, po via gavage by HPLC/MS analysis; format: ADME, organism-based; design: dose 5 mg/kg, time infinity, route oral; conditions: in vivo
Plasmodium berghei [5] = experiment: Antimalarial activity against Plasmodium berghei infected in Swiss Webster mouse assessed as mouse survival rate at 3.7 mg/kg administered once daily via oral gavage for 4 consecutive days beginning 1 hr after infection measured on day 4 post infection relative to control; format: functional; procedure, shortened: as §2
Plasmodium berghei [6] = experiment: Antimalarial activity against Plasmodium berghei infected in Swiss Webster mouse assessed as mouse survival rate at 100 mg/kg administered once daily via oral gavage for 4 consecutive days beginning 1 hr after infection measured on day 5 post infection relative to control; format: functional; procedure, shortened: as §1
Plasmodium falciparum [7] = experiment: Antimalarial activity against chloroquine-sensitive Plasmodium falciparum 3D7 infected in human erythrocytes assessed as reduction in [3H]-hypoxanthine incorporation preincubated for 24 hrs followed by [3H]-hypoxanthine addition measured after 24 hrs by scintillation counting method; format: functional, cell-based
Procedure, shortened: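 P. falciparum 3D7 cultures were exposed to the compound for 48 h, with atovaquone as the reference control. IC50 was taken from three replicates.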

Plasmodium berghei [8] = experiment: Antimalarial activity against Plasmodium berghei infected in Swiss Webster mouse assessed as mouse survival rate administered once daily via oral gavage for 4 consecutive days beginning 1 hr after infection measured on day 4 post infection; format: functional; procedure, shortened: as §1
Plasmodium berghei [9] = experiment: Antimalarial activity against Plasmodium berghei infected in Swiss Webster mouse assessed as mouse survival rate at 1.2 mg/kg administered once daily via oral gavage for 4 consecutive days beginning 1 hr after infection measured on day 7 post infection relative to control; format: functional; procedure, shortened: as §1
Plasmodium berghei [10] = experiment: Antimalarial activity against Plasmodium berghei infected in Swiss Webster mouse assessed as mouse survival rate at 33 mg/kg administered once daily via oral gavage for 4 consecutive days beginning 1 hr after infection measured on day 5 post infection relative to control; format: functional; procedure, shortened: as §2
Plasmodium berghei [11] = experiment: Antimalarial activity against Plasmodium berghei infected in Swiss Webster mouse assessed as mouse survival rate at 100 mg/kg administered once daily via oral gavage for 4 consecutive days beginning 1 hr after infection measured on day 9 post infection relative to control; format: functional; procedure, shortened: as §1
Plasmodium berghei [12] = experiment: Antimalarial activity against Plasmodium berghei infected in Swiss Webster mouse assessed as mouse survival rate at 100 mg/kg administered once daily via oral gavage for 4 consecutive days beginning 1 hr after infection measured on day 6 post infection relative to control; format: functional; procedure, shortened: as §1
[13] = Terminal half life in CD1 mouse at 5 mg/kg, iv by HPLC/MS analysis; format: ADME, organism-based; conditions: in vivo, read-out: beta t1/2 (converted); procedure, shortened: as §3
Plasmodium berghei [14] = experiment: Antimalarial activity against Plasmodium berghei infected in Swiss Webster mouse assessed as mouse survival rate at 11 mg/kg administered once daily via oral gavage for 4 consecutive days beginning 1 hr after infection measured on day 7 post infection relative to control; format: functional; procedure, shortened: as §2
Plasmodium falciparum [15] = experiment: Antimalarial activity against chloroquine-resistant Plasmodium falciparum W2 infected in human erythrocytes after 48 hrs by YOYO-1 dye based flow cytometric analysis; format: functional, cell-based; conditions: W2, 48 h
Procedure, shortened: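 P. falciparum W2 cultures were exposed to the compound for 48 h, with artemisinin and chloroquine as reference controls. IC50 was taken from two independent replicates.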

Plasmodium berghei [16] = experiment: Antimalarial activity against Plasmodium berghei infected in Swiss Webster mouse assessed as mouse survival rate at 1.2 mg/kg administered once daily via oral gavage for 4 consecutive days beginning 1 hr after infection measured on day 6 post infection relative to control; format: functional; procedure, shortened: as §1
Plasmodium berghei [17] = experiment: Antimalarial activity against Plasmodium berghei infected in Swiss Webster mouse assessed as mouse survival rate at 100 mg/kg administered once daily via oral gavage for 4 consecutive days beginning 1 hr after infection measured on day 11 post infection relative to control; format: functional; procedure, shortened: as §1
Plasmodium berghei [18] = experiment: Antimalarial activity against Plasmodium berghei infected in Swiss Webster mouse assessed as mouse survival rate at 33 mg/kg administered once daily via oral gavage for 4 consecutive days beginning 1 hr after infection measured on day 10 post infection relative to control; format: functional; procedure, shortened: as §2
Plasmodium berghei [19] = experiment: Antimalarial activity against Plasmodium berghei infected in Swiss Webster mouse assessed as mouse survival rate at 100 mg/kg administered once daily via oral gavage for 4 consecutive days beginning 1 hr after infection measured on day 13 post infection relative to control; format: functional; procedure, shortened: as §1
Plasmodium berghei [20] = experiment: Antimalarial activity against Plasmodium berghei infected in Swiss Webster mouse assessed as mouse survival rate at 33 mg/kg administered once daily via oral gavage for 4 consecutive days beginning 1 hr after infection measured on day 9 post infection relative to control; format: functional; procedure, shortened: as §2
Plasmodium berghei [21] = experiment: Antimalarial activity against Plasmodium berghei infected in Swiss Webster mouse assessed as mouse survival rate at 33 mg/kg administered once daily via oral gavage for 4 consecutive days beginning 1 hr after infection measured on day 11 post infection relative to control; format: functional; procedure, shortened: as §2
Plasmodium berghei [22] = experiment: Antimalarial activity against Plasmodium berghei infected in Swiss Webster mouse assessed as mouse survival rate at 0.1 mg/kg administered once daily via oral gavage for 4 consecutive days beginning 1 hr after infection measured on day 7 post infection relative to control; format: functional; procedure, shortened: as §1
Plasmodium berghei [23] = experiment: Antimalarial activity against Plasmodium berghei infected in Swiss Webster mouse assessed as mouse survival rate at 33 mg/kg administered once daily via oral gavage for 4 consecutive days beginning 1 hr after infection measured on day 12 post infection relative to control; format: functional; procedure, shortened: as §2
Plasmodium berghei [24] = experiment: Antimalarial activity against Plasmodium berghei infected in Swiss Webster mouse assessed as mouse survival rate at 0.4 mg/kg administered once daily via oral gavage for 4 consecutive days beginning 1 hr after infection measured on day 5 post infection relative to control; format: functional; procedure, shortened: as §1
Plasmodium berghei [25] = experiment: Antimalarial activity against Plasmodium berghei infected in Swiss Webster mouse assessed as mouse survival rate at 0.1 mg/kg administered once daily via oral gavage for 4 consecutive days beginning 1 hr after infection measured on day 6 post infection relative to control; format: functional; procedure, shortened: as §1

Row | SMILES | survival at 100 mg/kg (Plasmodium berghei [1]) [%] | survival at 11 mg/kg (Plasmodium berghei [2]) [%] | Tmax [3] [h] | AUC(0-inf) [4] [µg·h/mL] | survival at 3.7 mg/kg (Plasmodium berghei [5]) [%] | survival at 100 mg/kg (Plasmodium berghei [6]) [%] | IC50 (Plasmodium falciparum [7]) [µM] | ED90 (Plasmodium berghei [8]) [mg/kg] | survival at 1.2 mg/kg (Plasmodium berghei [9]) [%] | survival at 33 mg/kg (Plasmodium berghei [10]) [%] | survival at 100 mg/kg (Plasmodium berghei [11]) [%] | survival at 100 mg/kg (Plasmodium berghei [12]) [%] | half-life [13] [h] | survival at 11 mg/kg (Plasmodium berghei [14]) [%] | IC50 (Plasmodium falciparum [15]) [µM] | survival at 1.2 mg/kg (Plasmodium berghei [16]) [%] | survival at 100 mg/kg (Plasmodium berghei [17]) [%] | survival at 33 mg/kg (Plasmodium berghei [18]) [%] | survival at 100 mg/kg (Plasmodium berghei [19]) [%] | survival at 33 mg/kg (Plasmodium berghei [20]) [%] | further results
1 | Cc1c(Oc2cnc(C(=O)NCCO)cn2)ccc2c1B(O)OC2 | 40 | 100 | 1 | 29.6 | 100 | 100 | 1.08 | 56.1 | 0 | 100 | 40 | 100 | 3 | 0 | 0.372 | 100 |  |  |  |  | 
2 | CCC1(O)CN(C(=O)c2cnc(Oc3ccc4c(c3C)B(O)OC4)cn2)C1 | 100 | 100 |  |  | 100 | 100 | 0.055 | 4.8 | 0 | 100 | 100 | 100 |  | 40 | 0.0289 | 100 | 100 | 20 | 100 | 80 | survival at 33 mg/kg (Plasmodium berghei [21]): 20%; survival at 0.1 mg/kg (Plasmodium berghei [22]): 0%; survival at 33 mg/kg (Plasmodium berghei [23]): 20%; survival at 0.4 mg/kg (Plasmodium berghei [24]): 100%; survival at 0.1 mg/kg (Plasmodium berghei [25]): 100%
3 | Cc1c(Oc2cnc(C(=O)N3CC(O)(C4CC4)C3)cn2)ccc2c1B(O)OC2 | 100 | 100 |  |  | 100 | 100 | 0.134 | 10.3 | 0 | 100 | 100 | 100 |  | 0 | 0.0517 | 100 | 100 | 40 | 100 | 100 | survival at 33 mg/kg (Plasmodium berghei [21]): 40%; survival at 0.1 mg/kg (Plasmodium berghei [22]): 0%; survival at 33 mg/kg (Plasmodium berghei [23]): 40%; survival at 0.4 mg/kg (Plasmodium berghei [24]): 100%; survival at 0.1 mg/kg (Plasmodium berghei [25]): 100%
4 | Cc1c(Oc2cnc(C(=O)NC(C)CO)cn2)ccc2c1B(O)OC2 (stereo not drawn) | 100 | 40 | 1 | 33 |  | 100 | 0.994 | 44.3 |  | 100 | 80 | 100 | 3.1 | 40 | 0.342 |  | 40 |  |  |  | 
5 | CCC[C@H](CO)NC(=O)c1cnc(Oc2ccc3c(c2C)B(O)OC3)cn1 | 100 | 100 | 0.5 | 21.6 | 100 | 100 | 0.201 | 11.7 | 0 | 100 | 100 | 100 | 4.2 | 0 | 0.161 | 100 | 20 |  | 20 | 0 | 
6 | Cc1c(Oc2cnc(C(=O)N3CC(O)(C(F)(F)F)C3)cn2)ccc2c1B(O)OC2 | 100 | 100 |  |  | 100 | 100 | 0.008 | 5.7 |  | 100 | 100 | 100 |  | 100 | 0.0066 |  | 100 | 50 | 100 | 100 | survival at 33 mg/kg (Plasmodium berghei [21]): 50%; survival at 0.1 mg/kg (Plasmodium berghei [22]): 0%; survival at 33 mg/kg (Plasmodium berghei [23]): 50%; survival at 0.4 mg/kg (Plasmodium berghei [24]): 100%; survival at 0.1 mg/kg (Plasmodium berghei [25]): 100%
